# Measured values from ChEMBL document CHEMBL4396947, “Synthesis and characterization of novel isoform-selective IP6K1 inhibitors” (Bioorg Med Chem Lett, 2019).
# Assays:
# [1] = target: Serine/threonine-protein kinase 4 (Homo sapiens) (UniProt Q13043); experiment: Inhibition of full length recombinant human MST1 assessed as residual activity at 10 uM using KKSRGDYMTMQIG as substrate incubated for 40 mins in presence of [gamma-33P]ATP at Km concentration by radiometric assay relative to control
# [2] = target: Mitogen-activated protein kinase 14 (Homo sapiens) (UniProt Q16539); experiment: Inhibition of recombinant full length human SAPK2alpha assessed as residual activity at 10 uM using myelin basic protein as substrate incubated for 40 mins in presence of [gamma-33P]ATP at Km concentration by radiometric assay relative to control
# [3] = target: Rho-associated protein kinase 1 (Homo sapiens) (UniProt Q13464); experiment: Inhibition of recombinant human ROCK1 (17 to 535 residues) assessed as residual activity at 10 uM using KEAKEKRQEQIAKR as substrate incubated for 40 mins in presence of [gamma-33P]ATP at Km concentration by radiometric assay relative to control
# [4] = Solubility of compound in pH 7.4 PBS at 100 ug/ml incubated for 2 hrs by LC-MS/MS analysis; format: physicochemical; conditions: buffer, pH 7.4, 2 h
# [5] = target: Inositol hexakisphosphate kinase 2 (Homo sapiens, UniProt Q9UHH9); experiment: Inhibition of IP6K2 (unknown origin) incubated for 30 mins using IP6 as substrate in presence of ATP by ADP-Glo reagent based luminescence assay
# In short: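 Luminescent ADP-Glo Max format adapted for IP6K, with purified enzyme and ATP at 1 mM, which is consumed as the kinase reaction proceeds. IC50 taken from the resulting inhibition data.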
# [6] = target: Tyrosine-protein kinase Fyn (Homo sapiens) (UniProt P06241); experiment: Inhibition of human full length recombinant FYN assessed as residual activity at 10 uM using KVEKIGEGTYGVV as substrate incubated for 40 mins in presence of [gamma-33P]ATP at Km concentration by radiometric assay relative to control
# [7] = test system: Glycogen synthase kinase-3 beta (Homo sapiens), P49841 [UNDEFINED MUTATION]; experiment: Inhibition of human recombinant GSK3beta H350L mutant (2 to end residues) assessed as residual activity at 10 uM using YRRAAVPPSPSLSR as substrate incubated for 40 mins in presence of [gamma-33P]ATP at Km concentration by radiometric assay relative to control
# [8] = test system: Eukaryotic elongation factor 2 kinase (Homo sapiens), O00418 [H23R]; experiment: Inhibition of recombinant human eEF2K H23R mutant (2 to end residues) assessed as residual activity at 10 uM using RKKFGESEKTKTK as substrate incubated for 40 mins in presence of [gamma-33P]ATP at Km concentration by radiometric assay relative to control
# [9] = test system: RAF proto-oncogene serine/threonine-protein kinase (Homo sapiens), P04049 [Y340D,Y341D]; experiment: Inhibition of recombinant human c-RAF Y340D/Y341D double mutant (360 to end residues) assessed as residual activity at 10 uM using inactive MEK1 as substrate incubated for 40 mins in presence of [gamma-33P]ATP at Km concentration by radiometric assay relative to control
# [10] = target: Cyclin-dependent kinase 1/cyclin B1 (Homo sapiens) (UniProt P06493+P14635); experiment: Inhibition of human full length recombinant CDK1/cyclinB assessed as residual activity at 10 uM using Histone H1 as substrate incubated for 40 mins in presence of [gamma-33P]ATP at Km concentration by radiometric assay relative to control; format: protein-complex assay
# [11] = target: Casein kinase I isoform gamma-1 (Homo sapiens) (UniProt Q9HCP0); experiment: Inhibition of recombinant human CK1gamma1 (25 to 355 residues) assessed as residual activity at 10 uM using KRRRALS(p)VAS as substrate incubated for 40 mins in presence of [gamma-33P]ATP at Km concentration by radiometric assay relative to control
# [12] = organism: Homo sapiens; experiment: Inhibition of recombinant human PRAK 5 R291E mutant assessed as residual activity at 10 uM using KKLRRTLSVA as substrate incubated for 40 mins in presence of [gamma-33P]ATP at Km concentration by radiometric assay relative to control
# [13] = target: Mitogen-activated protein kinase kinase kinase 7 (Homo sapiens) (UniProt O43318); experiment: Inhibition of recombinant human TAK1 (1 to 303 residues) assessed as residual activity at 10 uM using casein as substrate incubated for 40 mins in presence of [gamma-33P]ATP at Km concentration by radiometric assay relative to control
# [14] = test system: Ribosomal protein S6 kinase beta-1 (Homo sapiens), P23443 [T412E]; experiment: Inhibition of recombinant human p70S6K T412E mutant (1 to 421 residues) assessed as residual activity at 10 uM incubated for 40 mins in presence of [gamma-33P]ATP at Km concentration by radiometric assay relative to control
# [15] = target: MAP kinase-interacting serine/threonine-protein kinase 2 (Homo sapiens) (UniProt Q9HBH9); experiment: Inhibition of full length recombinant human MNK2 assessed as residual activity at 10 uM using myelin basic protein as substrate incubated for 40 mins in presence of [gamma-33P]ATP at Km concentration by radiometric assay relative to control
# [16] = target: SRSF protein kinase 1 (Homo sapiens) (UniProt Q96SB4); experiment: Inhibition of recombinant human SRPK1 (2 to end residues) assessed as residual activity at 10 uM using RSRSRSRSRSRSRSR as substrate incubated for 40 mins in presence of [gamma-33P]ATP at Km concentration by radiometric assay relative to control
# [17] = target: CDK6/cyclin D3 (Homo sapiens) (UniProt P30281+Q00534); experiment: Inhibition of human full length recombinant CDK6/cyclinD3 assessed as residual activity at 10 uM using Histone H1 as substrate incubated for 40 mins in presence of [gamma-33P]ATP at Km concentration by radiometric assay relative to control; format: protein-complex assay
# [18] = target: Serine/threonine-protein kinase 10 (Homo sapiens) (UniProt O94804); experiment: Inhibition of human recombinant LOK (1 to 348 residues) assessed as residual activity at 10 uM using RLGRDKYKTLRQI as substrate incubated for 40 mins in presence of [gamma-33P]ATP at Km concentration by radiometric assay relative to control
# [19] = target: Serine/threonine-protein kinase 17A (Homo sapiens) (UniProt Q9UEE5); experiment: Inhibition of human full length recombinant DRAK1 assessed as residual activity at 10 uM using KKLNRTLSFAEPG as substrate incubated for 40 mins in presence of [gamma-33P]ATP at Km concentration by radiometric assay relative to control
# [20] = target: Protein kinase C theta type (Homo sapiens) (UniProt Q04759); experiment: Inhibition of recombinant full length human PKCtheta assessed as residual activity at 10 uM using histone H1 as substrate incubated for 40 mins in presence of [gamma-33P]ATP at Km concentration by radiometric assay relative to control
# [21] = target: Ephrin type-A receptor 5 (Homo sapiens) (UniProt P54756); experiment: Inhibition of recombinant human EPHA5 (655 to 956 residues) assessed as residual activity at 10 uM using poly (Glu,Tyr) 4:1 as substrate incubated for 40 mins in presence of [gamma-33P]ATP at Km concentration by radiometric assay relative to control
# Chain of Ephrin type-A receptor 5 (Homo sapiens) (P54756 whole entry, the tested form may be a part): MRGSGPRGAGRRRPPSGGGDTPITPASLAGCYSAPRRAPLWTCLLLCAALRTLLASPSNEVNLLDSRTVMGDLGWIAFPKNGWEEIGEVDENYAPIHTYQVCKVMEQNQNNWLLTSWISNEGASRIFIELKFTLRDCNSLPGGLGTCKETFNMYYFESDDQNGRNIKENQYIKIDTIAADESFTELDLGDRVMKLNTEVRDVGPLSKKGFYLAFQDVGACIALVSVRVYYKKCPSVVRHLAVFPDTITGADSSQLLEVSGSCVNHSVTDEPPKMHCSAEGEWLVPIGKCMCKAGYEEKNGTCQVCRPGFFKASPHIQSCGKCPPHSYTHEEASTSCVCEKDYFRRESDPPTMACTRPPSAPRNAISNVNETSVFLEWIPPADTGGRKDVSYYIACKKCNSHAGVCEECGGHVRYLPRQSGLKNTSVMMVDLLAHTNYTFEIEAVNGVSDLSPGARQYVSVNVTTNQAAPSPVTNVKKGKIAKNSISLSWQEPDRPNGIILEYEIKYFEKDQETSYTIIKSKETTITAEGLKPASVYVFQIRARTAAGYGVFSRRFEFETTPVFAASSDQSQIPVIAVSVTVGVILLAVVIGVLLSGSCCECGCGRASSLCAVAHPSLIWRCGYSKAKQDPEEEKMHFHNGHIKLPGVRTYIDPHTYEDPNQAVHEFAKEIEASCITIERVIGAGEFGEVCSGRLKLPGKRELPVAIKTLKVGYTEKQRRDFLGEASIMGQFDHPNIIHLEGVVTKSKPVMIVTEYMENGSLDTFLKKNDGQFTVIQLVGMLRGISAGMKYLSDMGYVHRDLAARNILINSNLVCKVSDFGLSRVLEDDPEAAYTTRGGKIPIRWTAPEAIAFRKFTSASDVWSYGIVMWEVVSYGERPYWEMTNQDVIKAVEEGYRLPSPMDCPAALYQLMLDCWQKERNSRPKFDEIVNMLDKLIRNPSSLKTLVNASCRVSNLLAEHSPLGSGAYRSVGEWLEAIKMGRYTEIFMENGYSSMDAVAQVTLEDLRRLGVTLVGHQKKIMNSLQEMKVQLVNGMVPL
# Chain of Mitogen-activated protein kinase kinase kinase 7 (Homo sapiens) (O43318 whole entry, the tested form may be a part): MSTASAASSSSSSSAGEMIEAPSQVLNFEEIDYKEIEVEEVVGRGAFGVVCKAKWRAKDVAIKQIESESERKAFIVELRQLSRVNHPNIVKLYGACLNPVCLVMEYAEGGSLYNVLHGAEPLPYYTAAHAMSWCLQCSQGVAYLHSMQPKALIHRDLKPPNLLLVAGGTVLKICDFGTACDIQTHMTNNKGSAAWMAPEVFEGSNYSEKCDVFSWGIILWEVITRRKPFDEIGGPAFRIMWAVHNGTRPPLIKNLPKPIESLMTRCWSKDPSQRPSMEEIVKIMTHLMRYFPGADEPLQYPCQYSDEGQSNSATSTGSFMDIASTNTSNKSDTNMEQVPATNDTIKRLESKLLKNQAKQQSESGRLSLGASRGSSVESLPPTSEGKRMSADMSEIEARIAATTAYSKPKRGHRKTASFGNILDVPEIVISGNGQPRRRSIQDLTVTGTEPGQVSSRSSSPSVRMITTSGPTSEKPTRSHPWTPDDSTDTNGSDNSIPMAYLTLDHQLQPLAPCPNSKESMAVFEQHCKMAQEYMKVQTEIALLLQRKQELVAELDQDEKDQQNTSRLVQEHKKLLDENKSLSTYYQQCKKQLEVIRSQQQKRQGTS
# Chain of MAP kinase-interacting serine/threonine-protein kinase 2 (Homo sapiens) (Q9HBH9 whole entry, looked up): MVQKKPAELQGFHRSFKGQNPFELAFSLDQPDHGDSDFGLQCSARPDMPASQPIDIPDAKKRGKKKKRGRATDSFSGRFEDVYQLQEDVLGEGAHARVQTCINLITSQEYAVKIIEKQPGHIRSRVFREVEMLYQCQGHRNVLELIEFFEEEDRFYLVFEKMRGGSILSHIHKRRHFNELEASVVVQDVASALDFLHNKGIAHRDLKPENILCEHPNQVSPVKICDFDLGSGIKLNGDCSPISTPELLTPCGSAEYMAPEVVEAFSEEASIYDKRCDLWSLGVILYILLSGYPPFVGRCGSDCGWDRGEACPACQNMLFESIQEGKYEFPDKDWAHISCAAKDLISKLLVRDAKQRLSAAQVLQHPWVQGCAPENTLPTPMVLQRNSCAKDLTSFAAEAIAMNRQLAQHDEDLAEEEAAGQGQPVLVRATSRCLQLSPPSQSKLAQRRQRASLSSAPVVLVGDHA
# Chain of Tyrosine-protein kinase Fyn (Homo sapiens) (P06241 2-537 limits assumed): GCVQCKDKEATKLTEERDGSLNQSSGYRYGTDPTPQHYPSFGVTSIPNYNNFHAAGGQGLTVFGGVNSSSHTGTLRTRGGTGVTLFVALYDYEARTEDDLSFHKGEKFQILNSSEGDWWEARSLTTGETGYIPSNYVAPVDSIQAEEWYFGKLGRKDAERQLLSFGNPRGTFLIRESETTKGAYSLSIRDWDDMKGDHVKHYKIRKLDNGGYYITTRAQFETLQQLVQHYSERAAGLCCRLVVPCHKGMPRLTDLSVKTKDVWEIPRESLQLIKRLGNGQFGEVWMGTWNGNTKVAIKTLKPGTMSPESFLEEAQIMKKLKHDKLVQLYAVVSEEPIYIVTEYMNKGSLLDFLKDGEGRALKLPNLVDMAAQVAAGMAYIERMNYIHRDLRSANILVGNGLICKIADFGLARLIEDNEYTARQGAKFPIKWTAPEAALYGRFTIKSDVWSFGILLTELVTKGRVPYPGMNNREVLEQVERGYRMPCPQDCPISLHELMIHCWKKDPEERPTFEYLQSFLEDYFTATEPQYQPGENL
# Chain of SRSF protein kinase 1 (Homo sapiens) (Q96SB4 whole entry): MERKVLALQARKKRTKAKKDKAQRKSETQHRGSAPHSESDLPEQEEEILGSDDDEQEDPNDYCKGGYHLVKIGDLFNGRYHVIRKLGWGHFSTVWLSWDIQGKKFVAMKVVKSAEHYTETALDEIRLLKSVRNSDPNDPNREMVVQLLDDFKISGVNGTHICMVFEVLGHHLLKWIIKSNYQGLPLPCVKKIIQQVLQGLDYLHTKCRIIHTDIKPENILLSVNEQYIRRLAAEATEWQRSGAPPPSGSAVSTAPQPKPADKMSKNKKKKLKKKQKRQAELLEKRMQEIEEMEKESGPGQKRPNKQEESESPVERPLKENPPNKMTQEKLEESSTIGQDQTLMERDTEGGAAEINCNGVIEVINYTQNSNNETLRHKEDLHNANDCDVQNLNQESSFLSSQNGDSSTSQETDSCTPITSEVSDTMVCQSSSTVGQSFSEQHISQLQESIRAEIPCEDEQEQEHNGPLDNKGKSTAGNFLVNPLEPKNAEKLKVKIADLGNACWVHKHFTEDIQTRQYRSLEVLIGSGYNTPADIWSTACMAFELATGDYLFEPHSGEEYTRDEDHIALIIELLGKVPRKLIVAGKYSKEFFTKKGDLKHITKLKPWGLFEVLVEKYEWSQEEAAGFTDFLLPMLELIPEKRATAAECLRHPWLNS
# Chain of Casein kinase I isoform gamma-1 (Homo sapiens) (Q9HCP0 whole entry, looked up, the tested form may be a part, canonical isoform): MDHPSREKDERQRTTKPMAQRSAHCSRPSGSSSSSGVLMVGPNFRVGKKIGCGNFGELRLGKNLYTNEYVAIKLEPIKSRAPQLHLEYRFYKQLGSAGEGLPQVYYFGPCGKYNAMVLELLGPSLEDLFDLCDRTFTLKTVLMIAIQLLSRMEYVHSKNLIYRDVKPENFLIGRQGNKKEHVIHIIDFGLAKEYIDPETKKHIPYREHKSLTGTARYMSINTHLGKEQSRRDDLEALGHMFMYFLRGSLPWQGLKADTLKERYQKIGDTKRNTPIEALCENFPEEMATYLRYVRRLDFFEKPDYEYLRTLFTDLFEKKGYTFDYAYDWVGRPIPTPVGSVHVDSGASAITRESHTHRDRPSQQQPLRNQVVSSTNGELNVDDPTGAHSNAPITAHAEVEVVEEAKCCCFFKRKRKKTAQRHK
# Chain of Serine/threonine-protein kinase 17A (Homo sapiens) (Q9UEE5 whole entry): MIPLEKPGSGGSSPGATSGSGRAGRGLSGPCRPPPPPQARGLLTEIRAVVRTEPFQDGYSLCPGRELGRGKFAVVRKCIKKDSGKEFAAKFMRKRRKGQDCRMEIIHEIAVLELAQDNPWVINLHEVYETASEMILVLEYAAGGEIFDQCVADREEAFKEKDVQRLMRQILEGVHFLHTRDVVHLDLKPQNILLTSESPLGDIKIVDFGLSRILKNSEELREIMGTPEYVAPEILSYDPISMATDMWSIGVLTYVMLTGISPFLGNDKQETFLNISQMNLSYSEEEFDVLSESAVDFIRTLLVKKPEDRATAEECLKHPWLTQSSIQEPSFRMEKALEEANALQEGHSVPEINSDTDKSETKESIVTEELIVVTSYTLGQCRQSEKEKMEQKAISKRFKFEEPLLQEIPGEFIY
# Chain of Cyclin-dependent kinase 1/cyclin B1 (Homo sapiens) (P06493 whole entry, looked up, the tested form may be a part, canonical isoform): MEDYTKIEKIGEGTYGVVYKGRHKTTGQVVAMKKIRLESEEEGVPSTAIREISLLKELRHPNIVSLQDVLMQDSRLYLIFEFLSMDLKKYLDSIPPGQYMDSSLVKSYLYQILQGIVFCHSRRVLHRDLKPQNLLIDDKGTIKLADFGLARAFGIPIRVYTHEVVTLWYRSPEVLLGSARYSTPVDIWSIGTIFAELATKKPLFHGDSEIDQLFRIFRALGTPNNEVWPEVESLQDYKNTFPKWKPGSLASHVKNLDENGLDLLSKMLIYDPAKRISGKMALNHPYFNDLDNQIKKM
# Chain of Cyclin-dependent kinase 1/cyclin B1 (Homo sapiens) (P14635 whole entry, looked up, the tested form may be a part, canonical isoform): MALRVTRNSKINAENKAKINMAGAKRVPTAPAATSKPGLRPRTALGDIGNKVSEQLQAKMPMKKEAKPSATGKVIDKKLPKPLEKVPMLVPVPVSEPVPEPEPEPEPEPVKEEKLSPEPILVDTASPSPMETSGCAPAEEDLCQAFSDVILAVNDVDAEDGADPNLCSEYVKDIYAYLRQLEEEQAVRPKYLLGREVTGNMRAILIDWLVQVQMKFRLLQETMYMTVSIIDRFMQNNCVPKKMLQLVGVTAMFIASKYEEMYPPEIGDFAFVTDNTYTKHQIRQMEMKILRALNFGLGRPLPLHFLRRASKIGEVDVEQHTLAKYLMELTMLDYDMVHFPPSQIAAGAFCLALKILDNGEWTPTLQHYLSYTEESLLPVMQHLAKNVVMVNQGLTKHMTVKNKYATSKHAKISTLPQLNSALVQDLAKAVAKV
compound,measurement,setting,value
COc1ccc2c(CCNc3nc(NCc4ccc(=O)[nH]c4)c4nc[nH]c4n3)c[nH]c2c1,Activity,[1],82%
same,Activity,[2],92%
same,Activity,[3],91%
same,solubility,[4],51 µg/mL
same,IC50,[5],20 µM
same,Activity,[6],84%
same,Activity,[7],63%
same,Activity,[8],46%
same,Activity,[9],-3%
same,Activity,[10],83%
same,Activity,[11],6%
same,Activity,[12],87%
same,Activity,[13],66%
same,Activity,[14],94%
same,Activity,[15],76%
same,Activity,[16],91%
same,Activity,[17],82%
same,Activity,[18],97%
same,Activity,[19],69%
same,Activity,[20],87%
same,Activity,[21],114%
